The values that follow come from ChEMBL document CHEMBL1149266, “2,3-diaminopyridine bradykinin B1 receptor antagonists” (J Med Chem, 2004).

The structures appear in SMILES notation.

The nature of data set [1]: Clearance in Sprague-Dawley rat at 2 mg/kg, iv. The note with it: in vivo. In kind it is ADME, organism-based. Also noted: dose 2 mg/kg, route intravenous.
The nature of data set [2]: Oral bioavailability in Sprague-Dawley rat at 10 mg/kg, po. The note with it: in vivo. It is filed as ADME, organism-based.
Data set [3] is described as follows: Half life in mongrel dog at 1 mg/kg, iv. It is filed as ADME, organism-based, Canis lupus familiaris. Details: dose 1 mg/kg, route intravenous; call rule not given here. The settings on record: in vivo.
A short description of data set [4]: Half life in Sprague-Dawley rat at 2 mg/kg, iv. In kind it is ADME, organism-based. Details: dose 2 mg/kg, route intravenous. The settings on record: in vivo.
Data set [5] in a line: Clearance in mongrel dog at 1 mg/kg, iv. In kind it is ADME, organism-based, Canis lupus familiaris. The note with it: in vivo. Also noted: dose 1 mg/kg, route intravenous.
The target of data set [6] is T1, B1 bradykinin receptor (Homo sapiens, UniProt P46663).
T1 sequence (P46663 whole entry): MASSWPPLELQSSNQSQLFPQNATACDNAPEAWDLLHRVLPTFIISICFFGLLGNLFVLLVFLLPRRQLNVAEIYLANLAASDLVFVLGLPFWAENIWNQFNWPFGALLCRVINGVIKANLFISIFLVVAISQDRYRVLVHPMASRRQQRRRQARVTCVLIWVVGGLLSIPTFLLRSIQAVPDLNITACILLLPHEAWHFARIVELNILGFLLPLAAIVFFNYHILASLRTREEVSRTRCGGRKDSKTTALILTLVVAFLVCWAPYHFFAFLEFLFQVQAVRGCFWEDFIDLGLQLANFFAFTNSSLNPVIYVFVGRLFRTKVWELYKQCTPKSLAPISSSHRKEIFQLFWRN
Nature of the data set: Displacement of [3H]des-arg10, leu9-kallidin from human bradykinin B1 receptor expressed in CHO cells. It is filed as cell-based. An outline of the steps:
(§1)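 Radioligand binding using CHO cells that stably express the human B1 or B2 receptor, with the appropriate radioligand for each; Ki in nM.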

For data set [7], the target named is T1, B1 bradykinin receptor. In words: Antagonist activity at bradykinin B1 receptor expressed in CHO cells assessed as inhibition of des-arg10-kallidin-induced increase in cytosolic calcium level by FLIPR assay. In kind it is functional, cell-based. The method, boiled down: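 FLIPR functional assay using functionally active human B1 receptors; IC50 in nM.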

The nature of data set [8]: Oral bioavailability in mongrel dog at 3 mg/kg, po. It is filed as ADME, organism-based, Canis lupus familiaris. The note with it: in vivo.
For another data set, the system named is Oryctolagus cuniculus. In words: Antinociceptive effect against CFA-induced hyperalgesia in iv dosed New Zealand rabbit model by spinal nociceptive reflex assay. In kind it is functional. The settings on record: read-out: ID50 (the source's name). An outline of the steps:
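CFA was used to induce mechanical hyperalgesia in the rabbit hind paw. The read-out was inhibition of the spinal nociceptive reflex to a noxious pinch of the inflamed paw. Antagonist was dosed iv over a dose range, giving an ID50 (mg/kg). Three rabbits per experiment.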

In data set [9] the target is T2, B1 bradykinin receptor (Rattus norvegicus, UniProt P97583).
T2 sequence (P97583 whole entry): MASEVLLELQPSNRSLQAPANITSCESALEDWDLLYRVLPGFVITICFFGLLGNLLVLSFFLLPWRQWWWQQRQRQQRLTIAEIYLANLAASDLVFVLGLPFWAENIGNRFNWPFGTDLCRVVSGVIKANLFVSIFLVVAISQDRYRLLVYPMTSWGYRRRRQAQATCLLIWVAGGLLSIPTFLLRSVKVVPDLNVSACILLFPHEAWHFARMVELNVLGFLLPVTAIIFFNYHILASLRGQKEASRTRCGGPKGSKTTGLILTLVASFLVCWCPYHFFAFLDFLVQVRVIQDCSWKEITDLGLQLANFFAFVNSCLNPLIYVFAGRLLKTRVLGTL
Nature of the data set: Displacement of [3H]des-arg10 kallidin from rat bradykinin B1 receptor expressed in CHO cells. In kind it is cell-based. An outline of the steps:
(§2)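 Radioligand binding at rat or rabbit B1 receptor; Ki in nM. Values are the average of at least two experiments, with ±25% interassay variability.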
On the technique in general: Loss of bound radioactivity is the signal in a displacement assay; it reports binding, not function.

The target of data set [10] is T3, B1 bradykinin receptor (Oryctolagus cuniculus) (UniProt P48748).
T3 sequence (whole entry): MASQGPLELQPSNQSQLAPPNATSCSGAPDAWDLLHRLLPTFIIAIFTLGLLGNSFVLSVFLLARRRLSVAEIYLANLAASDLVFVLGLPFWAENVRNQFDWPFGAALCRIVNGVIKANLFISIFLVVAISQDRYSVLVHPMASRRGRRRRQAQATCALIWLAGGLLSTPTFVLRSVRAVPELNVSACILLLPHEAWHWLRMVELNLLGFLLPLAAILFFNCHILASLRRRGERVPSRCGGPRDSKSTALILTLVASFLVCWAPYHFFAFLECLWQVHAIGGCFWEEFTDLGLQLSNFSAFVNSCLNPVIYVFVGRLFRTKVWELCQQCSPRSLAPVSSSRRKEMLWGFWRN
In words: Inhibition of desArg9-bradykinin-induced decrease in mean arterial blood pressure in iv dosed New Zealand white rabbit. In kind it is functional, organism-based. An outline of the steps: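 Rabbits received iv LPS to induce vascular B1 receptors. The depressor blood pressure response to DABK (1 μg/kg iv) was recorded. Rising iv doses of antagonist were given as pretreatment before repeated DABK doses, giving an AD50 (mg/kg). Three rabbits per experiment.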

In data set [11] the target is T4, B1 bradykinin receptor (Oryctolagus cuniculus, UniProt P48748).
T4 sequence (P48748 whole entry): T3 sequence (whole entry)
In words: Binding affinity to rabbit bradykinin B1 receptor. The method, boiled down: as §2

For data set [12], the target named is T4, B1 bradykinin receptor. In words: Activity at rabbit bradykinin B1 receptor assessed by FLIPR assay. In kind it is functional. The method, boiled down:
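FLIPR functional assay using functionally active rabbit B1 receptors; IC50 in nM. Values are the average of at least two experiments, with ±30% interassay variability.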

A further data set concerns the target T5, B2 bradykinin receptor (Homo sapiens, UniProt P30411).
T5 sequence (P30411 whole entry): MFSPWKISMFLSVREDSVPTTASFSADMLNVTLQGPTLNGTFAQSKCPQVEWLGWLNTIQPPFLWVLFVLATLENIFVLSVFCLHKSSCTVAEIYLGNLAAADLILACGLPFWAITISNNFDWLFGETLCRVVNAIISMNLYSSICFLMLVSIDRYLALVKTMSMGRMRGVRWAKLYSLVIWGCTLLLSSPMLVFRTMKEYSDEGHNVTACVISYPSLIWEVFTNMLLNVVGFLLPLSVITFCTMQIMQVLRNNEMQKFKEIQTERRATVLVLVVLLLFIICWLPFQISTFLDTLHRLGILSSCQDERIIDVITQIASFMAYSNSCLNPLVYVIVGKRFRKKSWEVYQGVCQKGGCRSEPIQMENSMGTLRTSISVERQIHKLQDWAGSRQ
In words: Displacement of [3H]bradykinin from human bradykinin B2 receptor expressed in CHO cells. It is filed as cell-based. An outline of the steps:
as §1

A word on the clearance: it is the rate of elimination divided by the concentration. Broadly, the bioavailability is the share of a dose that reaches the circulation, judged against a reference dose that is usually intravenous. Higher therefore signals good availability. What is called half-life is the time in which the quantity being followed falls by half. A lower half-life goes with fast loss. The Ki is the equilibrium dissociation constant of an inhibitor or competing ligand from its target. A low value points to higher affinity. In general, IC50 refers to the concentration that inhibits the measured activity by half. `Cc1nc(-c2c(F)cccc2-c2ccc([C@@H](C)Nc3nccc(Cl)c3NC(=O)CC#N)cc2)no1`: the clearance in data set [1] worked out at 4.9 mL/min/kg; in data set [5] it was 5.9 mL/min/kg. Besides, the figures for the bioavailability in [2] and in [8] were 50% and 25%, respectively. The values for the half-life in data set [3] and in data set [4] were 2 h and 12.9 h, respectively. In addition, at B1 bradykinin receptor [6], the Ki was 0.7 nM (antagonist). Further, the IC50 on B1 bradykinin receptor [7] was 0.78 nM (antagonist).
Regarding `C[C@@H](Nc1nccc(Cl)c1NC(=O)CC#N)c1ccc(-c2cccc(F)c2-c2nnn(C)n2)cc1`, in the data set on Oryctolagus cuniculus, the ED50 was found to be 3.1 mg/kg. Further, the clearance was 9 mL/min/kg in data set [1] and 2.4 mL/min/kg in [5]. Further, the bioavailability was determined as 73% in data set [2] and 69% in data set [8]. In addition, the values for the half-life in [3] and in data set [4] were 3.8 h and 7.8 h, respectively. The Ki at B1 bradykinin receptor [9] is listed as 119 nM (antagonist); on B1 bradykinin receptor [11], 3 nM (antagonist); on B1 bradykinin receptor [6], 0.5 nM (antagonist). The AD50 in [10] stood at 0.28 mg/kg. The concentration for half-maximal inhibition (IC50) against B1 bradykinin receptor [12] was 3.9 nM (antagonist); on B1 bradykinin receptor [7], 1.17 nM (antagonist).
On to `C[C@@H](Nc1nccc(Cl)c1NC(=O)CC#N)c1ccc(-c2cccc(F)c2C#N)cc1`, for which the clearance in data set [1] was found to be 8.3 mL/min/kg. In data set [2], the bioavailability is 80%. The compound also showed a half-life in data set [4] of 0.9 h. At B1 bradykinin receptor [6], the inhibition constant Ki was 2 nM (antagonist).
For `COC(=O)c1ccc(Cl)cc1-c1ccc([C@@H](C)Nc2nccc(Cl)c2NC(=O)CC#N)cc1`, the results for the clearance in data set [1] and in data set [5] were 25 mL/min/kg and 5.5 mL/min/kg, respectively. The bioavailability in [2] is 6%; in data set [8] it was 2%. Besides, the values for the half-life in data set [3] and in data set [4] were 0.9 h and 0.5 h, respectively. The Ki on B1 bradykinin receptor [6] is listed as 0.8 nM (antagonist). Besides, the IC50 on B1 bradykinin receptor [7] is given as 1.5 nM (antagonist).
`COC(=O)c1ccc(C)cc1-c1ccc([C@@H](C)Nc2nccc(C)c2NC(=O)CC#N)cc1` displayed a clearance in [1] of 42 mL/min/kg. Also, the bioavailability in data set [2] amounted to 21%. The same compound had a half-life in data set [4] of 0.6 h. Also, the inhibition constant (Ki) was > 10000 nM on B2 bradykinin receptor and 1.2 nM (antagonist) at B1 bradykinin receptor [6]. For the same compound, the IC50 on B1 bradykinin receptor [7] is given as 1.4 nM (antagonist).
On to `C[C@@H](Nc1nccc(Cl)c1NC(=O)CC#N)c1ccc(-c2cccc(F)c2-c2nnnn2C)cc1`, for which the Ki at B1 bradykinin receptor [9] is reported as 12 nM (antagonist); on B1 bradykinin receptor [11] it was 41.5 nM (antagonist); on B1 bradykinin receptor [6], 6 nM (antagonist).
Consider `COC(=O)c1c(Cl)cccc1-c1ccc([C@@H](C)Nc2nccc(Cl)c2NC(=O)CC#N)cc1`, for which the ED50 in the data set with Oryctolagus cuniculus came to 0.9 mg/kg. For the same compound, the clearance in [1] came to 24 mL/min/kg; in data set [5] it was 8.7 mL/min/kg. Besides, the bioavailability in data set [2] came out at 43%; in [8], 23%. Further, the half-life in data set [3] is 6.3 h; in data set [4] it was 1.3 h. The Ki on B1 bradykinin receptor [9] is 35.7 nM (antagonist); on B1 bradykinin receptor [11], 1.1 nM (antagonist); at B1 bradykinin receptor [6], 0.7 nM (antagonist). Also, in data set [10], the AD50 came to 0.8 mg/kg. The figures for the IC50 against B1 bradykinin receptor [12] and at B1 bradykinin receptor [7] were 7.2 nM (antagonist) and 0.85 nM (antagonist), respectively.
Consider `CCCCC(=O)Nc1cccnc1NCc1ccc(-c2ccccc2C(=O)OC)cc1`, for which the inhibition constant (Ki) on B1 bradykinin receptor [6] is on record as 200 nM (antagonist).
Take `C[C@@H](Nc1nccc(Cl)c1NC(=O)CC#N)c1ccc(-c2cccc(F)c2C(F)(F)F)cc1`: in data set [1], the clearance is 36 mL/min/kg. Also, in [2], the bioavailability was 52%. In [4], the half-life was 1.8 h. On B1 bradykinin receptor [6], the Ki is listed as 1.1 nM (antagonist).
Turning to `COC(=O)c1c(F)cccc1-c1ccc([C@@H](C)Nc2nccc(Cl)c2NC(=O)CC#N)cc1`, the ED50 in the data set on Oryctolagus cuniculus was 2.1 mg/kg. Besides, the clearance in data set [1] worked out at 11 mL/min/kg; in [5], 9 mL/min/kg. The results for the bioavailability in data set [2] and in [8] were 50% and 34%, respectively. Also, the half-life in data set [3] was 2.7 h; in data set [4], 2.1 h. Besides, the Ki is recorded as 35.3 nM (antagonist) at B1 bradykinin receptor [9], 0.69 nM (antagonist) on B1 bradykinin receptor [11] and 0.4 nM (antagonist) at B1 bradykinin receptor [6]. In addition, the AD50 in data set [10] is 0.57 mg/kg. The half-inhibitory concentration (IC50) on B1 bradykinin receptor [12] is 2.4 nM (antagonist); at B1 bradykinin receptor [7], 0.25 nM (antagonist).
For the compound `Cc1noc(-c2c(F)cccc2-c2ccc([C@@H](C)Nc3nccc(Cl)c3NC(=O)CC#N)cc2)n1`, the clearance amounted to 9.5 mL/min/kg in data set [1] and 7.3 mL/min/kg in data set [5]. Moreover, the values for the bioavailability in [2] and in [8] were 62% and 14%, respectively. Besides, the values for the half-life in [3] and in data set [4] were 2.1 h and 8.8 h, respectively. Also, the values for the Ki at B1 bradykinin receptor [9], at B1 bradykinin receptor [11] and at B1 bradykinin receptor [6] were 81 nM (antagonist), 2.7 nM (antagonist) and 0.5 nM (antagonist), respectively. The IC50 at B1 bradykinin receptor [12] is 12.3 nM (antagonist); on B1 bradykinin receptor [7] it was 0.94 nM (antagonist).
